In general, half-life refers to the time in which the quantity being followed falls by half. A low value points to fast loss.

Peptide text beside a SMILES is read from it. * marks the point of attachment. Cbz = O=C(OCc1ccccc1)*; CH2F = FC* Some results are limits rather than exact numbers.

For data set [1], the target named is T1, recombinant human caspase-3 (Homo sapiens, UniProt P42574).
T1 sequence (P42574 29-175 limits assumed): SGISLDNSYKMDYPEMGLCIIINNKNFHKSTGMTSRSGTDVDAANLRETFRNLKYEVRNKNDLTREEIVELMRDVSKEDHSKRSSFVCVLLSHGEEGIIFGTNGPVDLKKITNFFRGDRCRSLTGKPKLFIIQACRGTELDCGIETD
T1 sequence (P42574 176-277 limits assumed): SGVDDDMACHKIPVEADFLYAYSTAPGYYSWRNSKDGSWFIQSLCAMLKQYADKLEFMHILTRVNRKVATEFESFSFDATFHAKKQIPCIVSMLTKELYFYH
Description: Caspase-3-mediated macrocyclization in vitro, HPLC assay. The data set is classed as biochemical. The conditions noted are these: probe 25 μM, caspase-3 4.9 × 10^−3 U/ml, 37 °C.

The test system of data set [2] is STS-induced apoptotic HeLa cells. Description: Epifluorescence microscopy of STS-treated HeLa cells. The data set is classed as cell-based, human. The note with it: for cell labeling efficiency: then C-SNAF 2 µM 24 h, HeLa.
The test system of data set [3] is subcutaneous HeLa tumors in female nude mice. Description: In vivo fluorescence imaging of DOX-induced tumor apoptosis. Details: species or system mouse. Summed up: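 HeLa s.c. xenografts in female nu/nu mice given DOX 8 mg/kg or saline i.v. every 4 days, three times. Two days after the last dose, probe (5 nmol in saline) given i.v. and imaging started immediately: hyperspectral imager, 635±25 nm excitation, 675 nm long-pass emission, 670–900 nm collected. Cy5.5 unmixed from autofluorescence; tumor ROI intensity expressed as percent difference from saline group. Same animals also imaged after a single DOX dose.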

The subject of data set [4] is STS-induced apoptotic HeLa cells. Kind of data set: Flow cytometry of STS-induced apoptotic HeLa cells labelled with probe. The data set is classed as cell-based, human. Summed up:
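HeLa cells made apoptotic with staurosporine, or left viable, then incubated with probe (2 μM), with or without Z-VAD-fmk pretreatment (50 μM). Co-stained with a fluorescent caspase inhibitor (FLICA) as the apoptosis marker. Flow cytometry gated into four quadrants by FLICA and Cy5.5 positivity; Cy5.5 fluorescence compared between apoptotic and viable cells.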
In general terms: Flow cytometry measures light scatter and fluorescence of single cells or particles in a stream.

In data set [5] the test system is lysate of apoptotic HeLa cells. Description: HPLC analysis of C-SNAF reaction in apoptotic cell lysate. The data set is classed as cell-based, human. The note with it: C-SNAF 5 μM, overnight, 37 °C.
Data set [6] is described as follows: Blood circulation and biodistribution in healthy nude mice. The conditions noted are these: 5 nmol i.v. The data set is classed as in vivo, mouse.
The nature of data set [7]: Stability in mouse serum by HPLC. The data set is classed as in vitro ADME.
Data set [8] deals with lysate of apoptotic MDA-MB-231 cells. Kind of data set: HPLC analysis of C-SNAF reaction in apoptotic cell lysate. The note with it: C-SNAF 5 μM, overnight, 37 °C. The data set is classed as cell-based, human.
Another data set relates to HeLa tumor lysates. Kind of data set: HPLC analysis of C-SNAF reaction in tumor lysates. The data set is classed as in vivo, mouse. The note with it: C-SNAF 5 μM, 24 h incubation with tumor lysate, 675 nm.
In another data set the test system is DOX-treated HeLa cells. Description: Epifluorescence microscopy of DOX-treated HeLa cells. The data set is classed as cell-based, human. The note with it: for cell labeling efficiency: 24 h, HeLa.
The subject of another data set is HeLa tumor xenograft. Description: Chemotherapy mouse model, tumor size. The data set is classed as in vivo. Summed up: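 Female nu/nu mice, 6 weeks old, given 2 million HeLa cells s.c. in the shoulders in 50% Matrigel/supplemented DMEM. Tumors grown to 0.7–0.9 cm on one aspect (about 10–15 days), then given DOX 8 mg/kg or saline i.v. every 4 days, three times. Body weight and caliper width/length recorded every other day; volume = (length × width²)/2.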

In data set [9] the test system is caspase-3/7 activity in HeLa tumor lysates. Kind of data set: Caspase-Glo 3/7 assay in tumor lysates. The data set is classed as in vivo, mouse. The note with it: 3X DOX 8 mg/kg i.v., Caspase-Glo 3/7, n = 4.

As to `CCSSC[C@@H](NC(=O)[C@H](CC(=O)O)NC(=O)[C@@H](NC(=O)[C@H](CCC(=O)O)NC(=O)[C@H](CC(=O)O)NC(C)=O)C(C)C)C(=O)N[C@@H](CCCCNC(=O)CCCCCN1C(=CC=CC=CC2=[N+](CC)c3ccc4c(S(=O)(=O)[O-])cc(S(=O)(=O)O)cc4c3C2(C)C)C(C)(C)c2c1ccc1c(S(=O)(=O)O)cc(S(=O)(=O)O)cc21)C(=O)Nc1ccc2nc(C3=N[C@@H](C(=O)NCCCOc4ccc5nc(C#N)ccc5c4)CS3)sc2c1` [C-SNAF], the “conversion to C-SNAF-cycl after 6 h” value in data set [1] was “nearly completely converted to C-SNAF-cycl”. In addition, the cell labeling efficiency stood at 23% in data set [2] (STS 0.5 μM 4 h), 90% in data set [2] (STS 2 μM 4 h), 9% with DOX-treated HeLa cells (DOX 1 μM co-incubated with C-SNAF 2 µM) and 92% in the data set on DOX-treated HeLa cells (DOX 5 μM co-incubated with C-SNAF 2 µM). Also, the entries for the “enhancement in cell labeling efficiency” value (in [2] (STS 0.5 to 2 μM); with DOX-treated HeLa cells (DOX 1 to 5 μM)) were “approximately 4 fold” and “approximately 10 fold”, respectively. In addition, the “labeling of apoptotic cells (fluorescence microscopy, words)” value in data set [2] (probe 2 µM, 24 h, STS-treated HeLa cells) was “Efficient labeling”. Also, the “increase in tumor fluorescence signal, DOX-treated compared to saline-treated mice” value in data set [3] (5 nmol i.v., 3X DOX 8 mg/kg, by 4 h, n = 5) turned out to be 1.6 fold. Moreover, the “time of maximum tumor fluorescence after administration” value in data set [3] (5 nmol i.v., n = 5) worked out at 1 h. The “tumor fluorescence relative to saline-treated mice” value in data set [3] (after single dose of DOX (1X DOX), 2 h after C-SNAF, n = 4) is given as “moderate increase in tumor fluorescence”. Besides, the “tumor fluorescence relative to saline and 1X DOX” value in data set [3] (after third round of DOX, same animals, n = 4) was “significant fluorescence enhancement”. For the same compound, the “uptake in untreated viable HeLa cells” value in data set [4] (probe 2 μM, 24 h, Cy5.5 fluorescence) is “low uptake”. In addition, in data set [4] (probe 2 μM, 24 h, STS 2 μM 4 h, HeLa), the “increase in Cy5.5 fluorescence of FLICA-positive apoptotic cells relative to viable cells” value is recorded as ~13 fold. Also, the “conversion of C-SNAF to C-SNAF-cycl” value in data set [5] and in data set [8] was “more than 90%” throughout. In data set [6], the “time of nearly complete elimination from the body” value is ≤ 12 h. Also, the blood half-life in data set [6] (Cy5.5 fluorescence of blood, n = 5) is given as 1.0 ± 0.45 h. In [7], the half-life was > 360 min. For the same compound, the “amount of C-SNAF-cycl in DOX-treated relative to saline-treated tumor lysates (HPLC)” value in the data set with HeLa tumor lysates is given as “significantly greater amount of C-SNAF-cycl”.
Regarding `COc1cccc2c1C(=O)c1c(O)c3c(c(O)c1C2=O)C[C@@](O)(C(=O)CO)C[C@@H]3O[C@H]1C[C@H](N)[C@H](O)[C@H](C)O1` [DOX, doxorubicin], the “tumor size change” value in the data set on HeLa tumor xenograft (following 1X DOX 8 mg/kg i.v.) is listed as “no significant size difference”; with HeLa tumor xenograft (following the third round of DOX 8 mg/kg i.v.) it was “significant size reduction”. Further, the “increase in caspase-3/7 activity, DOX-treated relative to saline-treated tumors” value in [9] was found to be 1.9 fold.
As to `COC(=O)C[C@H](NC(=O)[C@H](C)NC(=O)[C@@H](NC(=O)OCc1ccccc1)C(C)C)C(=O)CF` [Z-VAD-fmk, reference compound] (Cbz-Val-Ala-Asp(OMe)-CH2F), the “effect of caspase inhibitor on labeling by C-SNAF” value in data set [4] (Z-VAD-fmk 50 μM, 30 min before C-SNAF 2 μM, STS-treated HeLa) is “abrogated”.
